# Screening data as filed in PubChem BioAssay.
# Most compounds without a hit are left out; they make up all but 4.9% or so of the library.
# NPY-Y1 PAM-ag: NPY-Y1 receptor potentiators or agonists, primary screen, cell-based; Neuropeptide Y receptor type 1 (Homo sapiens), P25929; NPY-Y1 expressing cells, potentiator/agonist activation; activation, % at 3.6 µM; 220,000 tested, 0.37% active; AID 1304, 2008; in the data active = activation above about 33%, passing the limit was not always enough;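 note: cells stimulated with NPY at EC10 then isoproterenol at EC100; 0% = low agonist plus stimulus and 100% = saturating agonist plus stimulus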
# NPY-Y2 antag: NPY-Y2 receptor antagonists, primary screen, cell-based | Neuropeptide Y receptor type 2 (Homo sapiens), P49146 | NPY-Y2 expressing cells, antagonist mode | inhibition, % at 2.7 µM | 140,000 tested, 0.99% active; in the data active = inhibition above about 17%;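 note: 0% = vehicle with agonist challenge and 100% = reference antagonist with challenge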
# Target sequence (P49146 whole entry, looked up): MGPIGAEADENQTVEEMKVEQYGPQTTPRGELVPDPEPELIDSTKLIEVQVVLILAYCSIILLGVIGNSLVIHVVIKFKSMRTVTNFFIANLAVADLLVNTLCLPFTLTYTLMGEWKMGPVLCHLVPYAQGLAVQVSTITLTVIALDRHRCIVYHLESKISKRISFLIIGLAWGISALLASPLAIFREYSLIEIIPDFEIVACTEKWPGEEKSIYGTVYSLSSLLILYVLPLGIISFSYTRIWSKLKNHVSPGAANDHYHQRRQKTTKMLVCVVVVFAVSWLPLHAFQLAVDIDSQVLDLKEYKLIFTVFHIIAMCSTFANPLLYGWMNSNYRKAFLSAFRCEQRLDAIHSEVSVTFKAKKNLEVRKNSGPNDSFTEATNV
# WT yeast gro inh: growth inhibition of WT strain, primary screen, mitochondrial fusion inhibitor project, WT and mutant strains, chemical genetic; 190,000 tested, 2.1% active; mitochondrial fusion phenotypic screen; inhibition, % at 10 µM; AID 1362, 2008; in the data active = inhibition above about 58%; tested in S. cerevisiae
# RAM network inh: inhibitors of the yeast RAM network, primary screen, dse1pr::URA3 reporter, 5-FOA selection; AID 868, 2007; 190,000 tested, 1.8% active; S. cerevisiae dse1pr::URA3 reporter, 5-FOA growth OD615, 2 d; analog-sensitive cbk1-as2 kinase mutant strain; inhibition, % at 50 µM;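 active = inhibition above a set limit, 3 SD over mean compound inhibition, cut at about 8.4% in these data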;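 note: 0% = DMSO-only wells with no growth and 100% = 10 µM 1-NA-PP1 full growth; inhibition rescues growth on 5-FOA so higher OD means more RAM inhibition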
# NPY-Y1 antag: NPY-Y1 receptor antagonists, primary screen, cell-based; Neuropeptide Y receptor type 1 (Homo sapiens), P25929; HEK293-CNG Y1 cells, membrane potential fluorescence; NPY at EC95, then isoproterenol; inhibition, % at 3.6 µM; 200,000 tested, 1% active; AID 1040, 2008;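 active = inhibition above the campaign mean inhibition of all tested compounds plus 3 SD, cut at about 20% in these data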;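 note: 0% = DMSO wells given NPY plus isoproterenol and 100% = isoproterenol alone without NPY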
#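 Material: HEK293 Y1/CNG channel cell line | Also added: NPY (25 nM), isoproterenol (1 µM), Ro 20-1724 (25 µM) | Compound: One concentration, 3.6 µM, in 0.4% DMSO | Schedule: 3 h dye uptake, 1 h room-temperature compound, 45 min post-isoproterenol | Signal: Membrane-potential fluorescent dye readout | Read-out: % inhibition of NPY effect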
# NPY-Y2 PAM-ag: NPY-Y2 potentiators or agonists, primary screen, cell-based. Neuropeptide Y receptor type 2 (Homo sapiens), P49146. activation, % at 3.6 µM. 220,000 tested, 0.45% active. cells expressing NPY-Y2, potentiator/agonist read-out. AID 1359, 2008; in the data active = activation above about 27%;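 note: cells stimulated with NPY near EC25 plus isoproterenol at EC100; 0% = vehicle plus submaximal agonist and 100% = vehicle plus saturating agonist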
# NPY-Y1 antag ct: NPY-Y1 receptor antagonists, selectivity check, counter-screen for NPY-Y2 antagonist project, cell-based. shares compounds with NPY-Y2 antag. cell-based NPY-Y1 antagonism counterscreen. inhibition, % at 3.6 µM. 710 tested, 19% active. AID 1256, 2008; in the data active = inhibition above about 20%;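 note: cells challenged with NPY then isoproterenol with cAMP sensed through a CNG channel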
# NPY2 antag conf: NPY-Y2 receptor antagonists, retest of hits, confirmation, HEK293-CNG cells, membrane potential fluorescence, triplicate. inhibition, % at 2.8 µM. AID 1257, 2008. shares compounds with NPY-Y2 antag. HEK293 NPY-Y2 CNG channel. 710 tested, 32% active;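 active = mean inhibition of triplicate wells above the hit cutoff set in the primary screen, cut at about 17% in these data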;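 note: 0% = DMSO with NPY challenge and 100% = BIIE0246 high control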
# * = called active by the depositor; x = no result shown.
SMILES,NPY-Y1 PAM-ag,NPY-Y2 antag,WT yeast gro inh,RAM network inh,NPY-Y1 antag,NPY-Y2 PAM-ag,NPY-Y1 antag ct,NPY2 antag conf
CS(=O)(=O)N(CC(=O)NCC1CCCO1)c1cc(Cl)cc(Cl)c1 (configuration not stated),-14,1,6,2,7,-8,x,x
CCC(=O)N1CCN(c2ccc(Cl)cc2NC(=O)Cc2ccccc2)CC1,-10,21*,-6,3,19,10,12,15
Cc1ccc(-c2nc3ccccc3c(=O)n2CCCN2CCOCC2)cc1,5,1,-4,-1,7,-1,x,x
COc1ccc(/C=C/C(=O)NC(C)CCc2ccccc2)cc1 (configuration not stated),2,22*,26,4,19,3,11,7
COC(=O)c1ccc(C2C(Oc3ccccc3)C(=O)N2CCc2ccc(F)cc2)cc1 (configuration not stated),21,24*,31,4,19,-20,30*,14
c1ccc(N(c2ccccc2)c2nc(-n3ccnc3)nc(-n3ccnc3)n2)cc1,36,23*,98*,1,3,18,6,3
CCOc1ccc2nc(NC(=O)CS(=O)(=O)c3ccc(C)cc3)sc2c1,-17,25*,20,3,8,-18,16,18*
COC(=O)c1c(-c2ccc(F)cc2)csc1NC(=O)c1ccco1,-6,25*,8,3,11,-10,11,12
CCn1nc(C(=O)Nc2cccc3ccccc23)c(Cl)c1Cl,-34,18*,14,5,15,-19,11,11
Cc1ccc(S(=O)(=O)Nc2ccccc2C(=O)OC(C)C(=O)Nc2ccc3ccccc3c2)cc1[N+](=O)[O-] (configuration not stated),4,-2,2,3,-3,15,x,x
CC12CC3CC(C)(C1)CC(C(=O)NC(=S)N1CCOCC1)(C3)C2,20,1,-3,-1,8,4,x,x
CCOC(=O)N1CCN(C(=O)C(C)SCc2ccccc2)CC1 (configuration not stated),17,0,-12,2,-3,-11,x,x
CCCCc1cc(O)c(CCCC)c(O)c1,19,21*,0,-2,-6,14,-1,-4
Cc1ccccc1NC(=O)Cn1nnc2c(cnn2-c2ccc(F)cc2)c1=O,-23,24*,4,2,1,-7,10,8
COC(=O)c1ccc(OC)c(CSc2nnc(COc3ccccc3)o2)c1,-34,18*,29,5,13,-4,7,11
COc1ccc(-c2ccc(-c3noc(-c4ccccc4F)n3)c(OC)n2)cc1,-7,3,10,1,2,11,x,x
Cc1n[nH]c(=S)n1/N=C/c1ccccc1OCc1ccc(Cl)cc1Cl,-16,17*,-19,3,-1,-11,27*,54*
COC(=O)c1ccc(CSc2nc(C(F)(F)F)c3c(c2C#N)CCC3)o1,-17,9,32,6,16,-5,x,x
CS(=O)(=O)N(CC(=O)Nc1ccccc1C(=O)NCc1ccccc1)c1ccc2c(c1)OCCO2,-11,5,-2,4,1,-5,x,x
CCCCCn1c2c(c(=N)c3ccccc31)CCC2,-46,x,x,x,x,4,x,x
CNC(=O)c1ccsc1NC(=O)c1ccc(S(=O)(=O)N2CCCc3ccccc32)cc1,-57,17*,52,5,8,-1,31*,39*
CC(C)c1ccccc1NC(=O)COC(=O)c1c2c(nc3ccccc13)CCN(Cc1ccccc1)C2,-18,19*,21,0,18,-6,17,9
COC(=O)c1ccc(OC(=O)CS(=O)c2ccccc2[N+](=O)[O-])cc1 (configuration not stated),-16,x,1,-1,-1,-8,x,x
OCCNc1nc(Nc2ccc(Br)cc2)nc2ccccc12,20,x,78,8,0,19,x,x
CCOP(=O)(OCC)C(Nc1cccc(C(F)(F)F)c1)c1ccc(C)cc1 (configuration not stated),2,3,30,5,5,21,x,x
SMILES,NPY-Y1 PAM-ag,NPY-Y2 antag,WT yeast gro inh,RAM network inh,NPY-Y1 antag,NPY-Y2 PAM-ag,NPY-Y1 antag ct,NPY2 antag conf
CCN1CCN(c2oc(COc3ccc(-c4ccccc4)cc3)nc2C#N)CC1,-23,10,13,0,9,-33,x,x
Cc1ccc(-c2cc(C(F)F)n3ncc(C(=O)N4CCN(c5ccccn5)CC4)c3n2)cc1,-28,20*,26,0,6,-7,19,17
CCOC(=O)c1c(C)n(C)c2cc(Br)c(OC)cc12,-14,x,18,2,8,-9,x,x
CCOc1ccc2nc(NC(=S)N(C)C)sc2c1,21,2,55,4,-13,13,x,x
CCOc1ccc(C(CC(=O)O)NC(=O)c2sc3ccccc3c2Cl)cc1 (configuration not stated),-43,19*,-15,4,18,-23,22*,28*
Cc1ccc(Cl)cc1NC(=O)c1ccc(Cn2cc(Cl)cn2)cc1,8,2,19,3,-1,0,x,x
Cc1ccc(/C=C/C(=O)N2CCN(c3cccc(C(F)(F)F)c3)CC2)cc1,3,21*,-3,6,10,-14,21*,14
Nc1ccc2c(c1)C(=O)C(=O)c1ccccc1-2,-9,48*,97*,2,9,-3,17,35*
CSCCC(/C(O)=C(\C#N)c1nc2ccccc2[nH]1)N1C(=O)c2ccccc2C1=O (configuration not stated),-5,-2,3,4,3,9,x,x
COc1ccc(C(=O)NC(=S)Nc2ccc(NC(=O)c3ccco3)cc2)cc1[N+](=O)[O-],8,19*,2,4,2,10,52*,88*
Cc1onc(-c2ccccc2Cl)c1C(=O)Nc1sc2c(c1C#N)CCC2,-51,26*,-9,6,3,-79,9,18*
CC1(C)CC2CC(C)(CN2C(=O)COC(=O)c2n[nH]c(=O)c3ccccc23)C1 (configuration not stated),-2,2,2,1,-2,-1,x,x
COCCn1c(-c2ccc(Cl)cc2)cnc1SCC(=O)NCc1cccs1,-6,18*,2,-1,5,-18,14,10
Cc1ccccc1/C=C/c1nc2ccccc2c(=O)n1CCc1ccccc1,-10,23*,-9,7,2,5,18,29*
